# Results as given in the EternaBench riboswitch data.
# System: MS2 coat protein
# Assay: apparent Kd, MS2 coat protein; higher = weaker binding; RNA-MaP array; FMN 200 µM where present
# Summary of the method: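 Designs were transcribed by stalled E. coli RNA polymerase on Illumina sequencing-chip clusters. They were titrated with SNAP-549-labelled MS2 coat protein from 0.7 or 1.5 nM, doubling to 3 µM, without and then with constant ligand. Buffer: 100 mM Tris-HCl pH 7.5, 80 mM KCl, 4 mM MgCl2, BSA, DTT, yeast tRNA, Tween-20. Green signal was normalised to red-channel RNA signal and control-cluster median Fmax. Apparent Kd is the median of filtered per-cluster binding-curve fits.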
# [1] = designed as: ON switch for flavin mononucleotide, no ligand
# [2] = ligand present: flavin mononucleotide, designed as: ON switch for flavin mononucleotide
# [3] = designed as: OFF switch for flavin mononucleotide, no ligand
# [4] = ligand present: flavin mononucleotide, designed as: OFF switch for flavin mononucleotide
Sequence,apparent Kd [1] [nM],apparent Kd [2] [nM],apparent Kd [3] [nM],apparent Kd [4] [nM]
ACAUCGUGAGACAUGAGGAUCACCCAUGUGUGAUAGUGGGCACAGGAUAUCCAGAUCUGGAAUCUGGAGAAGGGUGAUCGUUAA,47,149,–,–
ACAUGAGAUCUAGGAUAUAUUGUACCUACAUGUGACAUGAGGAUCACCCAUGUGGUAAGUAUGACAUAGAAGGAGAAGAUAUGU,71,54.3,–,–
ACAUGAGGAUCACCCAUGUAUACAUAGGAUAUUGGUGAUCAGGGAUGUUUUACAGGAUAUGUCUGCGAGAAGGAUGCAAGUACU,178,94.7,–,–
ACAUGAGGAUCACCCAUGUAUUACAUGGUUAUGUUUAUUAACAGAAGGCGAAAUUACCACUGAAUCGAGGAUAUGUAUUCUAUA,–,–,53.4,45.1
ACAUGAGGAUCACCCAUGUCUUUAUCCGAUUCUUCAUUUACGUAGGAUAUCGUCUAUACUAUCAUCGAGAAGGACGUUCUUUAA,17.6,15.9,–,–
ACAUGAGGAUCACCCAUGUGAACAUAGGAUAUUGGUGAUCAGGCGUGUUAUACAGGAUAGGUCUGCGAGAAGGGUGCACGUUGC,540,146,–,–
ACAUGAGGAUCACCCAUGUGACCACAAUGGCUGAUAUAGAAACAGGAUAUUCGUGAAUAUCUAACGAAGAAGGGUUAUGACUGG,–,–,77.8,85
ACAUGAGGAUCACCCAUGUUAUUUGGGAAUUAAUUUAUUUGUAGAAGGAUGUUUUCUUGUUAGUCAUAGGAUAUACUAUUAAAU,–,–,40.7,34.4
ACAUGAGGAUCACCCAUGUUGAAUUAGGAUAUUUGACUGCACAUGAGGUUCACCCAUGUUCAACCGGAGAAGGGAUUAAUAAUU,82.5,83.6,–,–
ACAUGAGGAUCACCCAUGUUUACAUGGAUUAUUAAUCUUGGAUAGGAUAUGUUAGUUAAGUAUUUACAGAAGGAUCAAUUCCUU,–,–,27.7,20.2
ACAUUUUAUGCAGGAUAUUGACAUAUAUUUAAACAAGAAGGGCAUUACAUGAGGAUCACCCAUGUUAUAAUGGUAUAUAAGUUC,–,–,21.4,19.2
ACCACGUCAGCGAUAUGAUCGAGAGAUCAUGUCGCUGAAUUUAGAAGGACAUGAGGAUCACCCAUGUAGGAUAUGGGUCGUGGA,39.1,11.8,–,–
ACCACGUUAGCGAUAUGAUCGAGAGAUCAUGUCGCUAUAUUUAGAAGGACAUGAGGAUCACCCAUGUAGGAUAUGGGUCGUGGA,36.3,9.03,–,–
ACCGUCCUCGUCAGGAUAUGUAUUGACUCUCCGAUACAGAAGGGACAUGAGGAUCACCCAUGUCCGGGACCUUA,–,–,18.2,21.7
ACCUCACAUGAGGAUCACCCAUGUCAGGAUAUGUACCCGAUCAAGUCAGAGAUUGGGAGCAGAAGGGACUGCGG,–,–,119,34.5
ACCUCACAUGAGGAUCACCCAUGUUAGGAUAUAUAAUCGUCGGCCUAGGGCCGGAGAUAUAGAAGGAGCAUAAC,–,–,16.9,19.7
ACCUCACAUGAGGAUCACCCAUGUUAGGAUAUCUCGGCGCCCUGCAGGCAGUGGCACCAGAGAAGGAACGUGCA,–,–,22.5,25.3
ACCUGGAUAGGAUAUACAUGAGGAUCACCCAUGUGACUCAGGCCAGGGAAGUACUUCGGUAGAAGGGUCCAGUA,–,–,18.2,20.7
ACCUUACAUGAGGAUCACCCAUGUUAGGAUAUCUCGCCUGCGCAAUCACAGCGCAGGCAGAGAAGGGACGCGGG,–,–,30.3,32.1
ACGACUGUCAUAGGAUAUGGUUACAUGAGGAUCACCCAUGUCAAGGGUCUAACUAAGUAUAGCUACUAGAAGGAUGAUAGUCGA,–,–,143,116
ACGCUCAGAGGAUAUACAUGAGGAUCACCCAUGUGUUACCGAGGAGUACGGUCGUCACGUAGAAGGCUGGGUAA,–,–,17.9,63.2
ACGGAACAUGAGGAUCACCCAUGUAUCUGAAAUAUGGACUCACAGGAUAUUCAGAGUUGCCAAUCGGAGAAGGGUGACUCCAGA,25.5,17.2,–,–
ACGGCAAUCACAGGAUAUGGUUACAUGAGGAUCACCCAUGUCAAGGGUCUAAUUAGGUAUAACUACCAGAAGGGUGAAGGCCUA,–,–,74.4,105
ACGUUUUAUGCAGGAUAUUGAAAUAUAUUUAAACAAGAAGGGCAAUACAUGAGGAUCACCCAUGUCAGCAUGGUAUUUAAGUUC,–,–,43.9,45.4
ACGUUUUUUGAGGAUAUGCGACGUUCCUUCGUCGUAGAAGGCGAUACAUGAGGAUCACCCAUGUUUAUGGGCAU,–,–,119,137
ACGUUUUUUGAGGAUAUGCGACGUUUUUUCGUCGUAGAAGGCGAUACAUGAGGAUCACCCAUGUUUAUGGGCAU,–,–,126,174
ACUAUACGAGGAUAUGCUGUCAGUACUCAGAGGUUAAUGUGACAUGAGGAUCACCCAUGUAGAAGGCGUUUACU,–,–,34.2,23.8
ACUAUACGAGGAUAUGCUGUCAGUACUCCGGAGUUAGUUUGACAUGAGGAUCACCCAUGUAGAAGGCGUUUACU,–,–,40,30.3

Sequence,apparent Kd [1] [nM],apparent Kd [2] [nM],apparent Kd [3] [nM],apparent Kd [4] [nM]
ACUCAGUCAGGAUAUCGUUAAUUUAAUUGUUUGUUUUAGUUCGAGAAGGGACAUGAGGAUCACCCAUGUACUCA,–,–,25.3,51.2
ACUCGACAUGAGGAUCACCCAUGUGAGGAUAUCGUUAUUUACUUUGUUUAUAGUAUCUCGAGAAGGCACAUUUG,–,–,18.1,54.6
ACUGUUAAGACAGGAUAUCGAUUAUAACCUCUAAAACAUGAGGAUCACCCAUGUAGUCCGUAUUGCGAGAAGGGUCAUUUUAGU,295,233,–,–
ACUUACUGAGGAUAUACAUAGAUUUACAUGAGGAUCACCCAUGUUCCUCUAUGUAUAAAUGUAGAAGGCAGAAGUG,–,–,22.4,120
AGAAACUACGAGAAGGACAUAUGGUACUUCAGCUACAUGAGGAUCACCCAUGUAGGAUAUCGUAGUUUCAGGAUCGUGAGAUCA,–,–,5.65,6.02
AGAAACUACGAGAAGGACAUAUGGUACUUCAGUUACAUGAGGAUCACCCAUGUAGGAUAUCGUAGUUUCAGGAUCGUGAGAUCA,–,–,22,169
AGAAACUACGAGAAGGACAUAUGGUUCUUCAGAUACAUGAGGAUCACCCAUGUAGGAUAUCGUAGUUUCAGGAUCGUGAGAUCA,–,–,6.51,9.68
AGAAAGGCAGGAUAUACAUGAGGAUCACCCAUGUUAAGAGUGACGGAAACGUCACGAAGUAGAAGGGCCAAGAA,–,–,21.1,18.7
AGAAUAAACCAGAAGGCGUAGAUACAUGAGGAUCACCCAUGUAUACUUGCGAGGAUAUGGAUGAUUCAAGUGCGUUUCGUAGCA,6.06,4.23,–,–
AGACCCAUGACAUGACAUGACAUGAGGAUCACCCAUGUUUACAAGGAUAUGUUGAUGAAACAUCAACAGAAGGUGUAAUGGGCU,–,–,20.9,73.1
AGACUUGCAGGAUAUACAUGAGGAUCACCCAUGUAUGUAAACUUAUGCGGUGUGACCUGUAGAAGGGUAGGCGU,–,–,21.1,24.2
AGAGAUACGCUCGUCGGACACCGACAUGAGGAUCACCCAUGUAGAAGGCGAUGCGCAACUCGCAUUGAGGAUAUAUAAUGCAGC,–,–,6,5.74
AGAGUGUGAGGAUAUAUGGUGAAGAUGAAGGGAUAGAAGGAGUAGAAGGUACAUGAGGAUCACCCAUGUUAGGA,–,–,25.2,25.7
AGAUAACACCAGAAGGACAUGAGGAUCACCCAUGUAGGAUAUGGGCAUCACUCGAGAAAGAAAAGACCAAAUGUACACGCGGUC,91.7,9.27,–,–
AGAUAGGAUGCAGGAUAUCUAUCUUGAAUGAGGAGAGAAGGGCAAGUAGAUAGAUAAGCCUCAUGACAUGAGGAUCACCCAUGU,–,–,14.1,12.9
AGAUAGUGGUGAGGAUAUCAGAAUAGAAAGAAAUGAGAAGGCGCACAUGAGGAUCACCCAUGUGAGGUCUUGAGACUACAUGGU,–,–,20,22.1
AGAUAGUUAUAACGCCAUCCCUACAUGAGGAUCACCCAUGUGCAGGAUAUAGGCUUGAAGCAAACCUAGAAGGGCACAGGUUGA,–,–,15.8,35.9
AGAUCAGUCUGAGUGCCUCGCGCGAGAAGGUACAGUGUUGUCCUGUUACAUGAGGAUCACCCAUGUAAGGAUAUCGCCGAGGAG,–,–,7.86,28.4
AGAUCCUGAGUCAGGAUAUAGAGGCGGUAGCCUGGCUAGAAGGGACAUGAGGAUCACCCAUGUGGGUUCUUGCC,–,–,12.5,17.4
AGAUUUAAUGAGGAUAUCGUAUUGGAUAUAGUGCGAGAAGGCAUUACAUGAGGAUCACCCAUGUUUUGUUGGGA,–,–,31.8,74.1
AGCACGAAAGUGCAACGAUGUACGAGAAGGACAUGAGGAUCACCCAUGUCGCUGUAACAGCAAAUGUAGGAUAUCGUACAUCGA,–,–,5.14,5.7
AGCACGAGAGGUGCUGUCUAACCACAUGAGGAUCACCCAUGUAAGGAUAUCGCGGCUAUCGGCAUCGAGAAGGUACAGGGAGCA,–,–,11.2,21.6
AGCAGCUCGUCAGGAUAUACGUCACUGCGUCAGCAGUGUGGUAAGAUCACAUGAGGAUCACCCAUGUAGAAGGGACGAGCUGAU,–,–,13.7,273
AGCAUGUGAGGAUAUGUGACCCUCAUCCGAAGGACGAGGGAAUAGAAGGCACAUGAGGAUCACCCAUGUGAUGA,–,–,46.2,188
AGCAUGUUUGGGUAACCUGGCACAUGAGGAUCACCCAUGUGACAGGAUAUCGACGUAGAUGGCGACGAGAAGGGUCCGAUGGGU,–,–,5.78,7.01
AGCCAACAUGAGGAUCACCCAUGUCUACAGGAUUAAGGAUAUGGGCAGGGCUUCCCUGCACUAGAAGGUGAUCGAA,153,214,–,–
AGCGCCAUCGUGAGAUGGCGUAUUACAUGAGGAUCACCCAUGUAGGAUAUCGAUUGCUUUGCAGUCGAGAAGGGCAUGUCCUAG,–,–,35.8,42.7
